Test results published in ChEMBL document CHEMBL3526146, “In vitro and in vivo metabolism and pharmacokinetics of BMS-562086, a potent and orally bioavailable corticotropin-releasing factor-1 receptor antagonist” (Drug Metab Dispos, 2012).

Key:
Hepatocyte [1] = test: Detection of compound level in rat hepatocytes treated with 25 uM of BMS-562086 after 3 hrs by HPLC analysis; format: ADME, cell-based
Outline: (§1)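 Mouse, rat, dog, monkey and human hepatocytes (trypan blue viability checked) at 1.0×10^6 cells/ml in Krebs-Henseleit buffer were incubated with 25 µM compound, in duplicate. Conditions were 37°C, 95/5 O2/CO2, orbital shaking, 3 h. 7-Ethoxycoumarin and 7-hydroxycoumarin (100 µM) served as positive controls, with a cell-free negative control. Reactions were quenched with ice-cold acetonitrile, then sonicated and centrifuged; supernatants were analysed by LC/MS/MS.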

[2] = Detection of compound level in beagle dog hepatocytes treated with 25 uM of BMS-562086 after 3 hrs by HPLC analysis; format: ADME, cell-based, Canis lupus familiaris, Hepatocyte; outline: as §1
Hepatocyte [3] = test: Detection of compound level in human cryopreserved hepatocytes treated with 25 uM of BMS-562086 after 3 hrs by HPLC analysis; format: ADME, cell-based; outline: as §1
Hepatocyte [4] = test: Detection of compound level in mouse hepatocytes treated with 25 uM of BMS-562086 after 3 hrs by HPLC analysis; format: ADME, cell-based; outline: as §1
[5] = Detection of compound level in cynomolgus monkey cryopreserved hepatocytes treated with 25 uM of BMS-562086 after 3 hrs by HPLC analysis; format: ADME, cell-based, Macaca fascicularis, Hepatocyte; outline: as §1
[6] = Apparent permeability from apical to basolateral side in human Caco2 cells; format: ADME, cell-based; conditions: Caco-2
Outline: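 Caco-2 cells (passage 50-60) were seeded at 60,000 cells/cm2 on polycarbonate Transwells and cultured 21-25 days. Transport buffer was HBSS with 2% DMA, pH 7.4. Compound was applied apically at 25 µM at 37°C. Only monolayers with TEER 400-500 Ω cm2 at start and end were used, with mannitol as an integrity probe. Papp = (dQ/dt)/(A×C0).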

CCOc1ccc2ccc(=O)oc2c1
Drug metabolism (Hepatocyte [1]): metabolite_detected | Drug metabolism [2]: metabolite_detected | Drug metabolism (Hepatocyte [3]): metabolite_detected | Drug metabolism (Hepatocyte [4]): metabolite_detected | Drug metabolism [5]: metabolite_detected

OC[C@@H](O)[C@@H](O)[C@H](O)[C@H](O)CO [MANNITOL]
Papp A→B [6]: 0.21 ×10⁻⁶ cm/s

O=c1ccc2ccc(O)cc2o1 [UMBELLIFERONE]
Drug metabolism (Hepatocyte [1]): metabolite_detected | Drug metabolism [2]: metabolite_detected | Drug metabolism (Hepatocyte [3]): metabolite_detected | Drug metabolism (Hepatocyte [4]): metabolite_detected | Drug metabolism [5]: metabolite_detected
